Results taken from ChEMBL document CHEMBL3864151, “Discovery of imidazopyridazines as potent Pim-1/2 kinase inhibitors” (Bioorg Med Chem Lett, 2016).
≈ marks a conversion by molar mass, not a printed value. Calls of active or inactive are those of the source. The calls are words filed in the database; no cut-off is given here.

Tests used:
[1] = Aqueous solubility in pH 7.4 PBS after 48 to 72 hrs by HPLC analysis; assay type: physicochemical
Outline: (§1)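 Aqueous solubility determined in 0.01N HCl, PBS (pH 7.4) and FaSIF (pH 6.8).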

[2] = Inhibition of Pim signaling in human KMS-12-BM cells assessed as upregulation of Pim3 expression at […] after 4 to 72 hrs by Western blot method; assay type: cell-based
[3] = species: Homo sapiens; assay: Competitive binding affinity to wild type human DYRK at 10 uM by kinomescan method relative to control
Outline: (§2)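 DiscoveRX scanMAX kinase panel of protein and lipid kinases and common mutants; competitive binding of compound at 10 µM expressed as percentage of control (POC).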

[4] = Intrinsic clearance in human liver microsomes at 1 uM after 30 mins by LC-MS HRMS analysis; assay type: ADME; conditions: read-out: CLH
[5] = Mean residence time in Sprague-Dawley rat at 2 mg/kg, iv; assay type: ADME, organism-based; conditions: in vivo
Outline: (§3)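 Male Sprague Dawley rats, 3 animals per dosing route, mean values. iv dose 2 mg/kg as a solution in DMSO; po dose 5 mg/kg in 1% Tween 80, 2% HPMC, 97% water/methanesulfonic acid pH 2.2.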

[6] = Antiproliferative activity against human KARPAS620 cells after 72 hrs by CellTiter-Glo assay; assay type: functional, cell-based; conditions: Karpas-620, 72 h
[7] = target: Casein kinase II subunit alpha' (Homo sapiens) (UniProt P19784); assay: Competitive binding affinity to full length wild type human CSNK2A2 expressed in mammalian expression system at 10 uM by kinomescan method relative to control; outline: as §2
[8] = Effect on total BAD levels in human KMS-12-BM cells at […] after 4 to 72 hrs by Western blot method; assay type: ADME, cell-based
[9] = target: Mitogen-activated protein kinase 13 (Homo sapiens) (UniProt O15264); assay: Competitive binding affinity to full length wild type human p38delta expressed in bacterial expression system at 10 uM by kinomescan method relative to control; outline: as §2
[10] = Antiproliferative activity against human L363 cells after 72 hrs by CellTiter-Glo assay; assay type: functional, cell-based; conditions: L-363, 72 h
[11] = Antiproliferative activity against human MM1S cells after 72 hrs by CellTiter-Glo assay; assay type: functional, cell-based; conditions: MM1.S
[12] = target: Voltage-gated inwardly rectifying potassium channel KCNH2 (Homo sapiens, UniProt Q12809); assay: Inhibition of radiolabeled dofetilide binding to human ERG expressed in HEK293 cells
[13] = target: Serine/threonine-protein kinase TAO1 (Homo sapiens) (UniProt Q7L7X3); assay: Competitive binding affinity to partial length wild type human TAOK1 expressed in mammalian expression system at 10 uM by kinomescan method relative to control; outline: as §2
[14] = Antiproliferative activity against human SKMM-2 cells after 72 hrs by CellTiter-Glo assay; assay type: functional, cell-based; conditions: SK-MM-2, 72 h
[15] = target: Glycogen synthase kinase-3 alpha (Homo sapiens) (UniProt P49840); assay: Competitive binding affinity to full length wild type human GSK3A expressed in bacterial expression system at 10 uM by kinomescan method relative to control; outline: as §2
[16] = tested on: KMS-12-BM; assay: Induction of apoptosis in human KMS-12-BM cells assessed as increase in cleaved caspase 7 levels at […] after 4 to 72 hrs by Western blot method; assay type: functional, cell-based
[17] = target: Glycogen synthase kinase-3 beta (Homo sapiens) (UniProt P49841); assay: Competitive binding affinity to full length wild type human GSK3B expressed in mammalian expression system at 10 uM by kinomescan method relative to control; outline: as §2
[18] = Antiproliferative activity against human MOLP2 cells after 72 hrs by CellTiter-Glo assay; assay type: functional, cell-based; conditions: MOLP-2, 72 h
[19] = Antiproliferative activity against PTEN-deficient human OPM2 cells after 72 hrs by CellTiter-Glo assay; assay type: functional, cell-based; conditions: OPM-2, 72 h
[20] = Inhibition of Pim signaling in human KMS-12-BM cells assessed as upregulation of Pim1 expression at […] after 4 to 72 hrs by Western blot method; assay type: cell-based
[21] = Aqueous solubility in 0.01N HCl after 48 to 72 hrs by HPLC analysis; assay type: physicochemical; outline: as §1
[22] = Antiproliferative activity against human MM1R cells after 72 hrs by CellTiter-Glo assay; assay type: functional, cell-based; conditions: MM.1R
[23] = Antiproliferative activity against human KMS12PE cells after 72 hrs by CellTiter-Glo assay; assay type: functional, cell-based; conditions: KMS-12-PE
[24] = Inhibition of Pim signaling in human KMS-12-BM cells assessed as upregulation of Pim2 expression at […] after 4 to 72 hrs by Western blot method; assay type: cell-based
[25] = Intrinsic clearance in rat liver microsomes at 1 uM after 30 mins by LC-MS HRMS analysis; assay type: ADME; conditions: read-out: CLH
[26] = target: Homeodomain-interacting protein kinase 3 (Homo sapiens) (UniProt Q9H422); assay: Competitive binding affinity to partial length wild type human HIPK3 expressed in mammalian expression system at 10 uM by kinomescan method relative to control; outline: as §2
[27] = Antiproliferative activity against human MOLP8 cells after 72 hrs by CellTiter-Glo assay; assay type: functional, cell-based; conditions: MOLP-8, 72 h
[28] = tested on: KMS-12-BM; assay: Induction of apoptosis in human KMS-12-BM cells assessed as increase in cleaved caspase 6 levels at […] after 4 to 72 hrs by Western blot method; assay type: functional, cell-based
[29] = Volume of distribution at steady state in Sprague-Dawley rat at 2 mg/kg, iv; assay type: ADME, organism-based; conditions: in vivo, read-out: Vdss; outline: as §3
[30] = target: Homeodomain-interacting protein kinase 2 (Homo sapiens) (UniProt Q9H2X6); assay: Competitive binding affinity to partial length wild type human HIPK2 expressed in mammalian expression system at 10 uM by kinomescan method relative to control; outline: as §2
[31] = target: Casein kinase II subunit alpha (Homo sapiens) (UniProt P68400); assay: Competitive binding affinity to full length wild type human CSNK2A1 expressed in mammalian expression system at 10 uM by kinomescan method relative to control; outline: as §2
[32] = target: Homeodomain-interacting protein kinase 1 (Homo sapiens) (UniProt Q86Z02); assay: Competitive binding affinity to partial length wild type human HIPK1 expressed in mammalian expression system at 10 uM by kinomescan method relative to control; outline: as §2
[33] = target: Mitogen-activated protein kinase 15 (Homo sapiens) (UniProt Q8TD08); assay: Competitive binding affinity to partial length wild type human ERK8 expressed in bacterial expression system at 10 uM by kinomescan method relative to control; outline: as §2
[34] = Clearance in Sprague-Dawley rat at 2 mg/kg, iv relative to liver blood flow; assay type: ADME, organism-based; conditions: in vivo; outline: as §3
[35] = target: Serine/threonine-protein kinase TAO2 (Homo sapiens) (UniProt Q9UL54); assay: Competitive binding affinity to partial length wild type human TAOK2 expressed in mammalian expression system at 10 uM by kinomescan method relative to control; outline: as §2
[36] = Antiproliferative activity against human U266B1 cells harboring BRAF mutant after 72 hrs by CellTiter-Glo assay; assay type: functional, cell-based; conditions: U-266, 72 h
[37] = Antiproliferative activity against human KMS28BM cells after 72 hrs by CellTiter-Glo assay; assay type: functional, cell-based; conditions: KMS-28BM
[38] = Aqueous solubility in pH 6.8 FsSIF after 48 to 72 hrs by HPLC analysis; assay type: physicochemical; outline: as §1
[39] = Antiproliferative activity against human KMM1 cells after 72 hrs by CellTiter-Glo assay; assay type: functional, cell-based; conditions: KMM-1, 72 h

Structure (SMILES): C[C@@H]1C[C@H](N)CN(c2ccncc2Nc2ncc3ccc(-c4c(F)cccc4F)nn23)C1
- solubility [1]: 180 µg/mL (≈ 413 µM)
- Activity [2]: Active
- Activity [3]: 3.4%
- microsomal CLint at 1 µM [4]: 69 µL/min/mg
- MRT [5]: 4.3 h
- IC50 [6]: 162 nM
- Activity [7]: 2%
- Activity [8]: Non-Toxic
- Activity [9]: 8.4%
- IC50 [10]: 332 nM
- IC50 [11]: 361 nM
- IC50 [12]: 1000 nM
- Activity [13]: 0.6%
- IC50 [14]: 228 nM
- Activity [15]: 1.4%
- Activity [16]: Active
- Activity [17]: 2.3%
- IC50 [18]: 332 nM
- IC50 [19]: 4380 nM
- Activity [20]: Active
- solubility [21]: 200 µg/mL (≈ 459 µM)
- IC50 [22]: 457 nM
- IC50 [23]: 130 nM
- Activity [24]: Active
- microsomal CLint at 1 µM [25]: > 399 µL/min/mg
- Activity [26]: 1.2%
- IC50 [27]: 58 nM
- Activity [28]: Active
- Vd [29]: 7.3 L/kg
- Activity [30]: 1.8%
- Activity [31]: 4.2%
- Activity [32]: 7%
- Activity [33]: 0.65%
- CL [34]: 40%
- Activity [35]: 7.8%
- IC50 [36]: 10000 nM
- IC50 [37]: 86 nM
- solubility [38]: 150 µg/mL (≈ 344 µM)
- IC50 [39]: 2120 nM
